This note sets out measurements from ChEMBL document CHEMBL1151206, “Glycosidase-inhibiting pyrrolidines and pyrrolizidines with a long side chain in Scilla peruviana” (J Nat Prod, 2004).

Assay [1] in a line: Inhibition of almond beta-glucosidase by spectrophotometry. On the set-up: species or system Prunus dulcis. In outline:
(§1)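 Commercial enzyme assayed with the matching p-nitrophenyl glycoside (2 mM) in a 1 mL reaction, at pH 5.0 for the C. saccharolyticum and almond beta-glucosidases, pH 6.8 for bovine liver beta-galactosidase and pH 6.8 for yeast alpha-glucosidase. The reaction was stopped with 2 mL of 400 mM Na2CO3 and released p-nitrophenol was read at 400 nm. IC50 was determined.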

For another assay, the target named is T1, Beta-galactosidase (Bos taurus, UniProt Q58D55).
T1 sequence (Q58D55 whole entry): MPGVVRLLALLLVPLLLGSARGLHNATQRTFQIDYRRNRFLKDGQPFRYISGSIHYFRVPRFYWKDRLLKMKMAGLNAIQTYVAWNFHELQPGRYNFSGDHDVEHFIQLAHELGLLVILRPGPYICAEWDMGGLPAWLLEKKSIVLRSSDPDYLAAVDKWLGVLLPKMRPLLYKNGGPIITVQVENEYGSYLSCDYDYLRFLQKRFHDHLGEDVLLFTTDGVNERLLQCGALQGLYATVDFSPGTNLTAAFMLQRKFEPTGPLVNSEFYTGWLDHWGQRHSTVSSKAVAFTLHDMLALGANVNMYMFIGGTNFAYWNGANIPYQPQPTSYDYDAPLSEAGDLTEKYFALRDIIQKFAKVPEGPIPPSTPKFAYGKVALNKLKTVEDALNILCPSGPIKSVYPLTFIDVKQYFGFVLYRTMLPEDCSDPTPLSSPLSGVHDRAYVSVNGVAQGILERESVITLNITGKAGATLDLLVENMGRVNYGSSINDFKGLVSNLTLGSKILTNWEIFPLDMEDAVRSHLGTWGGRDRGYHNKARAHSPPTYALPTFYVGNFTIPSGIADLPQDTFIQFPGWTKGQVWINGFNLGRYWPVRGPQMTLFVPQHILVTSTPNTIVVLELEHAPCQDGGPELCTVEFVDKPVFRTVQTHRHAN
Kind of assay: Inhibition of bovine liver beta-galactosidase by spectrophotometry. An outline of the steps: as §1

For assay [2], the target named is T2, Tissue alpha-L-fucosidase (Bos taurus) (UniProt Q2KIM0).
T2 sequence (whole entry): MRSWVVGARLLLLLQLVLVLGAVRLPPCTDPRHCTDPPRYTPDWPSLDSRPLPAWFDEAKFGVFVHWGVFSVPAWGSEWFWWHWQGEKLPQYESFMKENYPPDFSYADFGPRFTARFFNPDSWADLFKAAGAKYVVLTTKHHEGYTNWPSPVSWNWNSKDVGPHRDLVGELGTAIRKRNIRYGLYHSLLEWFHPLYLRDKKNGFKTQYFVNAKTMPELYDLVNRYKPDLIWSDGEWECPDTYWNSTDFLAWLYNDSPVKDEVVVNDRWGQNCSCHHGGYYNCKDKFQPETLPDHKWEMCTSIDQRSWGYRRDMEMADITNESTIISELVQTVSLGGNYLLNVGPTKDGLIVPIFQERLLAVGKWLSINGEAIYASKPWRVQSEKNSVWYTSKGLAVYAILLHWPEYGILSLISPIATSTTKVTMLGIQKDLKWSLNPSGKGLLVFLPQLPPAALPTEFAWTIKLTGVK
Description: Inhibition of bovine epididymis alpha-L-fucosidase at 1000 uM by spectrophotometry. An outline of the steps: (§2)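 Commercial enzymes (P. decumbens alpha-L-rhamnosidase at pH 4.5, bovine epididymis alpha-L-fucosidase at pH 5.5, coffee bean alpha-galactosidase at pH 6.5) were incubated with 2 mM p-nitrophenyl glycoside in a 1 mL reaction. The reaction was stopped with 2 mL of 400 mM Na2CO3 and p-nitrophenol was read at 400 nm.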

Another assay concerns Penicillium decumbens. Kind of assay: Inhibition of Penicillium decumbens alpha-L-rhamnosidase at 1000 uM by spectrophotometry. An outline of the steps:
as §2

Assay [3] is described as follows: Inhibition of yeast alpha-glucosidase by spectrophotometry. On the set-up: species or system Saccharomyces cerevisiae. In outline: as §1
The species named for assay [4] is Rattus norvegicus. Kind of assay: Inhibition of rat epididymis alpha-mannosidase at 1000 uM by spectrophotometry. An outline of the steps:
(§3)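 Enzyme source was rat epididymal fluid purified from epididymis, assayed at pH 5.2 with 2 mM of the relevant p-nitrophenyl glycoside in a 1 mL reaction. The reaction was stopped with 2 mL of 400 mM Na2CO3 and p-nitrophenol was measured at 400 nm.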

Assay [5] in a line: Inhibition of rice alpha-glucosidase by spectrophotometry. Details: species or system Oryza sativa.
A further assay deals with T3, Beta-mannosidase (Rattus norvegicus, UniProt Q4FZV0).
T3 sequence (Q4FZV0 whole entry): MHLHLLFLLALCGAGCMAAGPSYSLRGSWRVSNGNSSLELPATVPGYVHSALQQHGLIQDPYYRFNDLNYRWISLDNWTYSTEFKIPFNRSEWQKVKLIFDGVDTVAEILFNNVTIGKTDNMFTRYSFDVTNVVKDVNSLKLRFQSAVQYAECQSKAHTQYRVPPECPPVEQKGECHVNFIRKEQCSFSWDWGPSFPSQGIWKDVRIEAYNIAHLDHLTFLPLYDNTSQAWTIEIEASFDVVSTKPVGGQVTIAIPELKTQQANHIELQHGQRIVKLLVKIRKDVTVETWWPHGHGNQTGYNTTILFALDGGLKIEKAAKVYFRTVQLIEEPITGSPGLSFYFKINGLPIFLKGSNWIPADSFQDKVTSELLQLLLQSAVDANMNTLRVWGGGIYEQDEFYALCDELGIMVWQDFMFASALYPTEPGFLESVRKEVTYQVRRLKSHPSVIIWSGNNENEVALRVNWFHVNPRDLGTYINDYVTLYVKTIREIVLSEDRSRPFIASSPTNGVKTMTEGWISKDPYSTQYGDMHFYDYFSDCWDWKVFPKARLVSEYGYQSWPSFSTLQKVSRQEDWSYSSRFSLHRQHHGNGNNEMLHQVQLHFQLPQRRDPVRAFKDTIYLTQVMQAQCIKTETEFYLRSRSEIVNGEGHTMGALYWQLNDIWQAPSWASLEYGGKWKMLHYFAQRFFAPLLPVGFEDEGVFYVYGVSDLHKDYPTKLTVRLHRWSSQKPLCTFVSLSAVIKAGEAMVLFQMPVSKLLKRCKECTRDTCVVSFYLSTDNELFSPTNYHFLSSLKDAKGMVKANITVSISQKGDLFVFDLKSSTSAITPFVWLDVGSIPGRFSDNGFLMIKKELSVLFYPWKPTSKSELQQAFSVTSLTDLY
Description: Inhibition of rat epididymis beta-mannosidase by spectrophotometry. An outline of the steps:
as §3

The nature of assay [6]: Inhibition of Caldocellum saccharolyticum beta-glucosidase by spectrophotometry. On the set-up: species or system Caldicellulosiruptor saccharolyticus. In outline: as §1
The species named for assay [7] is Rattus norvegicus. Description: Inhibition of rat epididymis beta-galactosidase at 1000 uM by spectrophotometry. An outline of the steps:
as §3

The target of assay [8] is Alpha-galactosidase (Coffea arabica) (UniProt Q42656). Kind of assay: Inhibition of coffee bean alpha-galactosidase at 1000 uM by spectrophotometry. In outline:
as §2

Assay [9] has as its target T4, Lysosomal acid glucosylceramidase (Homo sapiens) (UniProt P04062).
T4 sequence (whole entry): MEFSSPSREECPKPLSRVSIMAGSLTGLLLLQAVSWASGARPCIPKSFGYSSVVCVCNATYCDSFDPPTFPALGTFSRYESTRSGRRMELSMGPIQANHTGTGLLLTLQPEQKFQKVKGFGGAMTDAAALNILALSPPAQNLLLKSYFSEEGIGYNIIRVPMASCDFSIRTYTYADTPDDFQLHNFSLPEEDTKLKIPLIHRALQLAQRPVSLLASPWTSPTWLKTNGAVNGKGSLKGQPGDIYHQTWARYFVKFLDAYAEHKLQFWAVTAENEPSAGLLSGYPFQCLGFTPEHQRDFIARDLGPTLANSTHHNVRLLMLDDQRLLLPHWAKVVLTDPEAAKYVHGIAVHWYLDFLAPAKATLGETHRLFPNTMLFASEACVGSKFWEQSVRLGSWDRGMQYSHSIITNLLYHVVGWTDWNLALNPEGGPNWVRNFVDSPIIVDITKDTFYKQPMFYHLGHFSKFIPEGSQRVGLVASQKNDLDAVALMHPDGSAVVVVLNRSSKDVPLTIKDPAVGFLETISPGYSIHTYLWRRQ
Description: Inhibition of human placental beta-glucocerebrosidase at 1000 uM by spectrophotometry.

The subject of another assay is Prunus dulcis. Kind of assay: Inhibition of almond beta-glucosidase at 1000 uM by spectrophotometry.
Another assay deals with Saccharomyces cerevisiae. Kind of assay: Inhibition of yeast alpha-glucosidase at 1000 uM by spectrophotometry.
Assay [10] addresses T5, Beta-mannosidase (Rattus norvegicus) (UniProt Q4FZV0).
T5 sequence (whole entry): T3 sequence (Q4FZV0 whole entry)
Kind of assay: Inhibition of rat epididymis beta-mannosidase at 1000 uM by spectrophotometry.

Assay [11] deals with maltase-glucoamylase (Rattus norvegicus). Description: Inhibition of rat intestinal maltase at 1000 uM by spectrophotometry.
The target in assay [12] is T6, Beta-galactosidase (Bos taurus) (UniProt Q58D55).
T6 sequence (whole entry): T1 sequence (Q58D55 whole entry)
Kind of assay: Inhibition of bovine liver beta-galactosidase at 1000 uM by spectrophotometry.

Another assay deals with Oryza sativa. Kind of assay: Inhibition of rice alpha-glucosidase at 1000 uM by spectrophotometry.

Structures are written as SMILES. Some results are limits rather than exact numbers.

Alpha-galactosidase (Coffea arabica), sequence (Q42656 16-378 limits assumed): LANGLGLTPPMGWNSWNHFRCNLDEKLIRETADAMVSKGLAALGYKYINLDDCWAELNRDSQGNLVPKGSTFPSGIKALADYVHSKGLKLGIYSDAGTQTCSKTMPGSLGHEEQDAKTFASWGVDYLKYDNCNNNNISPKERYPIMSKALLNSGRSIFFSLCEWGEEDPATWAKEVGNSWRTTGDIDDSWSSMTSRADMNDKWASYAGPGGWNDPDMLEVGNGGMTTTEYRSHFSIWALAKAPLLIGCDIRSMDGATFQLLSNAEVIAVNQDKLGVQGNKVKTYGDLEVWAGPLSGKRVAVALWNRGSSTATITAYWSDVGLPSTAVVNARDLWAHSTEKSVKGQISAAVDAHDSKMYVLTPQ

The term IC50 denotes the concentration needed to halve the response being measured. As to `O=C(CCCCCCC[C@@H](O)[C@H]1N[C@H](CO)[C@@H](O)[C@@H]1O)CCCCO[C@@H]1O[C@H](CO)[C@@H](O)[C@H](O)[C@H]1O`, in assay [1], it took 0.01 µM to reach half-maximal inhibition (IC50).
Turning to `O=C(CCCCO)CCCCCCC[C@@H](O)[C@H]1N[C@H](CO)[C@@H](O)[C@@H]1O`, inhibition in [1] was half-maximal at 0.01 µM (IC50).
Broadly, the inhibition is the percentage by which the read-out fell short of the control. The low end stands for a response near the control, the high end for a response far below the control. Consider `CC(O)C[C@H]1N[C@H](CO)[C@@H](O)[C@@H]1O` (stereo partly drawn), for which the IC50 was 260 µM against Beta-galactosidase; 100 µM in [3]; 210 µM in assay [5]; 610 µM against Beta-mannosidase; 700 µM in assay [6]. The inhibition (in [2]; in the assay on Penicillium decumbens; in the assay filed under Rattus norvegicus [4]; in the assay filed under Rattus norvegicus [7]; in assay [8]; in assay [9]) was less than 50% in each case. For the same compound, the inhibition with Prunus dulcis was less than 50%.
In assay [1], `O=C(CCCCCCCC[C@@H](O)[C@H]1N[C@H](CO)[C@@H](O)[C@@H]1O)CCCO[C@@H]1O[C@H](CO)[C@@H](O)[C@H](O)[C@H]1O` had an IC50 of 0.01 µM.
In the case of `CC(O)CC[C@@H]1CC[C@@H]2[C@@H](O)[C@H](O)[C@@H](CO)N12` (stereo partly drawn), the inhibition (with Saccharomyces cerevisiae; in [2]; in [10]; in the assay on Penicillium decumbens; in [11]; in the assay listed under Rattus norvegicus [4]) was less than 50% each time. For the same compound, the inhibition (in [12]; in the assay listed under Rattus norvegicus [7]; with Oryza sativa; in assay [8]; in assay [9]) was less than 50% in each case. Also, the half-maximal inhibitory concentration (IC50) in assay [6] was found to be 136 µM; in [1] it was 49 µM.
Consider `OC[C@@H]1[C@@H](O)[C@H](O)[C@H]2[C@H](O)CCN21`, for which the concentration for half-maximal inhibition (IC50) in assay [3] worked out at 95 µM.
Consider `CC(O)CC[C@@H]1C[C@@H](O)[C@@H]2[C@@H](O)[C@H](O)[C@@H](CO)N12` (stereo partly drawn), for which the concentration for half-maximal inhibition (IC50) at Beta-galactosidase was 320 µM; in [3], 6.6 µM; in assay [6] it was 200 µM. In addition, the inhibition (in assay [2]; in assay [10]; with Penicillium decumbens; in [11]; in the assay filed under Rattus norvegicus [4]; in the assay filed under Rattus norvegicus [7]) was less than 50% each time. For the same compound, the inhibition (with Oryza sativa; in assay [8]; in assay [9]; with Prunus dulcis) was less than 50% each time.
For `OC[C@H]1N[C@H](C(O)CCC[C@@H]2CCC[C@]3(CCCCO3)O2)[C@@H](O)[C@@H]1O` (stereo partly drawn), half-maximal inhibition in assay [1] (IC50) was put at 0.01 µM.
On to `OC[C@@H](O)[C@H]1N[C@H](CO)[C@@H](O)[C@@H]1O`, for which the IC50 against Beta-galactosidase amounted to 4.4 µM; in [6], 3.2 µM.
In the case of `OCC(O)CC(O)[C@@H]1CC[C@@H]2[C@H](O)[C@H](O)[C@@H](CO)N21` (stereo partly drawn), the half-inhibitory concentration (IC50) against Beta-galactosidase came to 920 µM; in assay [3], 650 µM; in assay [5], 390 µM; in assay [6], 11.4 µM; in [1], 25.4 µM. Moreover, the inhibition (in [2]; in assay [10]; with Penicillium decumbens; in assay [11]; in the assay filed under Rattus norvegicus [4]; in the assay filed under Rattus norvegicus [7]) was less than 50% each time. The inhibition in [8] and in [9] was less than 50% in each case.
In the case of `CC(O)[C@@H](O)[C@H]1N[C@H](CO)[C@@H](O)[C@@H]1O` (stereo partly drawn), the IC50 turned out to be 130 µM against Beta-galactosidase; 630 µM in assay [3]; 650 µM in [5]; 150 µM at Beta-mannosidase; 20 µM in [6]; 120 µM in assay [1]. Besides, the inhibition (in [2]; with Penicillium decumbens; in [11]; in the assay filed under Rattus norvegicus [4]; in the assay filed under Rattus norvegicus [7]; in assay [8]) was less than 50% throughout. This compound also yielded an inhibition in assay [9] of less than 50%.
On to `O=C(CCCO)CCCCCCCC[C@@H](O)[C@H]1N[C@H](CO)[C@@H](O)[C@@H]1O`, for which, in assay [1], inhibition was half-maximal at 0.01 µM (IC50).
Still for that read-out and setting: for `OC[C@H]1N[C@H]([C@H](O)CCCC[C@@H]2CCC[C@]3(CCCO3)O2)[C@@H](O)[C@@H]1O` the value was 0.01 µM.
